Consider eight molecules from ChEMBL document CHEMBL1147230, “Novel oxylipin metabolites from the brown alga Eisenia bicyclis” (2003).

Common to all, as to assay type: functional
For test [1], the system named is Bacillus subtilis. Kind of test: Antibacterial activity against Bacillus subtilis after 12 hrs relative to vancomycin. In short, it runs like this:
(§1)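 Paper disk diffusion: 0.1 mg sample loaded per disk, incubated on bouillon culture medium at 37 °C. Inhibition zone diameter measured after 12 h. Activity expressed relative to a vancomycin standard disk (0.1 mg).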

Test [2] concerns Staphylococcus aureus. Kind of test: Antibacterial activity against Staphylococcus aureus after 12 hrs relative to vancomycin. The method, boiled down: as §1
Test [3] concerns Bacillus subtilis. Kind of test: Antibacterial activity against Bacillus subtilis after 12 hrs. The method, boiled down: (§2)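 Paper disk diffusion: 0.1 mg sample loaded per disk, incubated in bouillon culture medium at 37 °C for 12 h, then inhibition zone diameter measured. Activity expressed relative to vancomycin standard (0.1 mg per disk).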
Test [4] concerns Staphylococcus aureus. Kind of test: Antibacterial activity against Staphylococcus aureus after 12 hrs. The method, boiled down: as §2

For `CC[C@H]1O[C@@H]2[C@@H](/C=C\C/C=C\CCCCC(=O)O)[C@H]1C[C@H]2Cl`, the results for the Activity in the test with Bacillus subtilis [1] and in the test on Staphylococcus aureus [2] were 0.43 and 0.4, respectively.
In the same order, the values of `CC[C@@H]1OC(=O)CCCC/C=C\C/C=C\[C@H]2[C@H]1C[C@@H]1O[C@H]21` [ECKLONIALACTONE A] are 0.3 and 0.41.
In the same order, the values of `CC[C@H](Cl)[C@@H]1C[C@@H]2O[C@@H]2[C@H]1/C=C\C/C=C\CCCCC(=O)O` [EGREGIACHLORIDE A] are 0.35 and 0.47.
As to `CC[C@@H]1OC(=O)CCCC/C=C\C/C=C\[C@@H]2[C@@H](O)[C@H](Cl)C[C@H]21` [EISENIACHLORIDE A], the Activity with Bacillus subtilis [1] is given as 0.36; with Staphylococcus aureus [2], 0.38.
With `CC[C@@H]1OC(=O)CCCCCCC/C=C\[C@@H]2[C@@H](O)[C@H](Cl)C[C@H]21` [EISENIACHLORIDE B], the Activity in the test with Bacillus subtilis [1] is listed as 0.31; with Staphylococcus aureus [2], 0.53.
The like results for `CC[C@@H]1OC(=O)CCC/C=C\C/C=C\C/C=C\[C@@H]2[C@@H](O)[C@H](Cl)C[C@H]21` [EISENIACHLORIDE C] were, in that order, 0.29 and 0.34.
In the same order, the values of `CC[C@@H]1OC(=O)CCCCCCC/C=C\[C@@H]2[C@@H](O)[C@H](I)C[C@H]21` [EISENIAIODIDE B] are 0.28 and 0.47.
Regarding `CN[C@H](CC(C)C)C(=O)N[C@H]1C(=O)N[C@@H](CC(N)=O)C(=O)N[C@H]2C(=O)N[C@H]3C(=O)N[C@H](C(=O)N[C@H](C(=O)O)c4cc(O)cc(O)c4-c4cc3ccc4O)[C@H](O)c3ccc(c(Cl)c3)Oc3cc2cc(c3O[C@@H]2O[C@H](CO)[C@@H](O)[C@H](O)[C@H]2O[C@H]2C[C@](C)(N)[C@H](O)[C@H](C)O2)Oc2ccc(cc2Cl)[C@H]1O` [VANCOMYCIN], the Activity in the test on Bacillus subtilis [1] and with Staphylococcus aureus [2] was 1 throughout. The results for the “inhibition zone (IZ)” value in the test on Bacillus subtilis [3] and with Staphylococcus aureus [4] were 26.8 mm and 34.6 mm, respectively.
